Experimental data from different studies.
Each line is one published result; the experiments were not run side by side.
Cell line: Vero
Observed: cell growth or viability

SMILES	assay	setting	IC50 [µM]
OC(Cn1cncn1)(Cn1cncn1)c1ccc(F)cc1F	MTT	24 h	173
CNC(=O)c1ccc(NC(=O)Cn2c(=O)c3cc(I)ccc3n(Cc3ccccc3)c2=O)cc1	–	–	46.9
S=c1nc(-c2ccc(Nc3nnc(-c4ccc(Cl)cc4)c4ccccc34)cc2)cc(-c2ccc(Cl)cc2)[nH]1	–	–	3.15
COc1ccc(NC(=O)C2=C(C)NC(C)=C(C(=O)Nc3cc(OC)c(Cl)cc3OC)C2c2ccccc2)c(OC)c1 (stereo not shown)	MTT	–	59.6
C#Cc1cccc(Nc2ncnc3cc(OCCOC)c(OCCOC)cc23)c1	MTT	72 h	67
NNC(=O)c1ccc(NC(=O)Cn2c(=O)c3cc(I)ccc3n(Cc3ccccc3)c2=O)cc1	–	–	52.1
CS(=O)(=O)CCNCc1ccc(-c2ccc3ncnc(Nc4ccc(OCc5cccc(F)c5)c(Cl)c4)c3c2)o1	MTT	–	17.5
Clc1ccc(-c2nnc(Nc3ccc(C4=NNC(c5ccc(Cl)cc5)C4)cc3)c3ccccc23)cc1 (stereo not shown)	–	–	4.25
COc1cc(NC(=O)C2=C(C)NC(C)=C(C(=O)Nc3cc(OC)c(Cl)cc3OC)C2c2cccc(Cl)c2)c(OC)cc1Cl	MTT	–	28.4
Cc1ccc2c(-c3cc4c(CN5CCN(Cc6ccccn6)CC5)cnc(C)c4o3)cc(=O)oc2c1	MTT	72 h	60.4
COc1cc(NC(=O)C2=C(C)NC(C)=C(C(=O)Nc3cc(OC)c(Cl)cc3OC)C2c2ccc(Cl)cc2)c(OC)cc1Cl	MTT	–	27.4
Cc1ncc(CN2CCc3ccccc3C2)c2cc(C(=O)c3ccc4c(c3)OCCO4)oc12	MTT	72 h	181
Oc1ccccc1C1CC(c2ccc(Nc3nnc(-c4ccc(Cl)cc4)c4ccccc34)cc2)=NN1 (stereo not shown)	–	–	4.11
C=CC(=O)Nc1cc(Nc2nccc(-c3cn(C)c4ccccc34)n2)c(OC)cc1N(C)CCN(C)C	MTT	72 h	181
COc1ccc(C2CC(c3ccc(Nc4nnc(-c5ccc(Cl)cc5)c5ccccc45)cc3)=NN2)cc1 (stereo not shown)	–	–	3.22
C=CCn1c(=O)n(CC(=O)Nc2ccc(-n3nc(C)cc3C)cc2)c(=O)c2cc(I)ccc21	–	–	43.4
COc1cc(NC(=O)C2=C(C)NC(C)=C(C(=O)Nc3cc(OC)c(Cl)cc3OC)C2c2ccco2)c(OC)cc1Cl	MTT	–	69.8
O=C(Cn1c(=O)c2cc(I)ccc2n(Cc2ccccc2)c1=O)Nc1ccc(-c2nnc(S)o2)cc1	–	–	43.8
COc1ccc(NC(=O)C2=C(C)NC(C)=C(C(=O)Nc3cc(OC)c(Cl)cc3OC)C2c2ccc(Cl)cc2)c(OC)c1 (stereo not shown)	MTT	–	54
